# Active and inactive are the calls of the source. The calls are words filed in the database; no cut-off is given here.
# Legend:
# Leishmania mexicana [1] = experiment: (§1) Antileishmanial activity against Leishmania mexicana MNYC/BZ/62/M379 amastigotes expressing red-shifted firefly luciferase from integrated ribosomal (28S) RNA locus infected in mouse J774.A1 cells assessed as parasite survival at 0.1 uM measured after 96 hrs by luminescence based analysis relative to control; format: functional; conditions: MNYC/BZ/62/M379, J774.A1
# [2] = Cytotoxicity against mouse J774.A1 cells assessed as cell survival at 0.1 uM measured after 96 hrs by SYBR Green II dye based analysis relative to control; format: toxicity; conditions: read-out: Survival
# Summary of the method: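 Uninfected J774A.1 mouse macrophages were plated at 1 × 10⁴ cells/well in DMEM with 10% heat-inactivated FBS and left 3 h at 37 °C to reattach. Compounds were added from DMSO, and analogues were screened at 0.1 μM. After 96 h at 37 °C in 5% CO₂, medium was removed. SYBR Green II (1:1000 in 1% Triton/PBS) was added for 1 h in the dark at room temperature, and fluorescence was read at Ex 485/Em 535 as a DNA-content measure of viability.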
# Leishmania mexicana [3] = experiment: Antileishmanial activity against Leishmania mexicana MNYC/BZ/62/M379 amastigotes expressing red-shifted firefly luciferase from integrated ribosomal (28S) RNA locus infected in mouse J774.A1 cells assessed as reduction in parasite survival measured after 96 hrs by luminescence based analysis; format: functional, organism-based; conditions: MNYC/BZ/62/M379, J774.A1, 96 h
# Summary of the method: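 J774A.1 macrophages infected with stationary-phase luciferase-expressing promastigotes at 10:1 parasites:macrophage, overnight at 37 °C, 5% CO₂. Non-internalized parasites washed off and 1 × 10⁴ cells/well replated in MEM/10% HI-FBS. Compounds in DMSO added as serial 3-fold dilutions (typically 10 μM–1 nM) for 96 h. Luciferase luminescence read; EC50 from log-transformed sigmoidal variable-slope fit. Mean ± SD of ≥2 independent experiments.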
# [4] = Cytotoxicity against mouse J774.A1 cells assessed as reduction in cell survival measured after 96 hrs by SYBR Green II dye based analysis; format: toxicity
# Summary of the method: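 Uninfected J774A.1 macrophages, 1 × 10⁴ cells/well in DMEM/10% HI-FBS, reattached 3 h, then exposed to compounds for 96 h. DNA content read after lysis with SYBR Green II (1:1000 in 1% Triton/PBS), 1 h dark at room temperature, fluorescence Ex 485/Em 535.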
# [5] = Therapeutic index, ratio of EC50 for mouse J774.A1 cells to EC50 for antileishmanial activity against Leishmania mexicana MNYC/BZ/62/M379 amastigotes expressing red-shifted firefly luciferase from integrated ribosomal (28S) RNA locus infected in mouse J774.A1 cells; format: toxicity, cell-based; conditions: read-out: TI
# Leishmania mexicana [6] = experiment: as §1, with “assessed as inhibition of parasite growth” for “assessed as parasite survival”, “of parasite growth at 0.1” for “as parasite survival at 0.1”; format: functional; conditions: MNYC/BZ/62/M379, J774.A1, read-out: INH
# [7] = Metabolic stability in pre-warmed pooled human liver microsomes assessed as half life at 1 uM measured upto 60 mins by LC-MS analysis; format: ADME, Microsome
# Summary of the method: (§2)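 Compound at 1 μM final with 0.5 mg/mL pooled human or mouse liver microsomes, 1.3 mM NADP and 3.3 mM MgCl₂ in 100 mM potassium phosphate, pH 7.4. Reaction started with 1 U/mL G6PD at 37 °C with shaking.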
# [8] = Metabolic stability in pre-warmed pooled mouse liver microsomes assessed as half life at 1 uM measured upto 60 mins by LC-MS analysis; format: ADME, Microsome; summary of the method: as §2
# HepG2 = experiment: Cytotoxicity against human HepG2 cells assessed as inhibition of cell growth incubated for 48 hrs by MTT assay; format: toxicity, cell-based
# Summary of the method: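 HepG2 cells, 2.5 × 10⁴/well in supplemented complete MEM, settled overnight at 37 °C, 5% CO₂. Compounds given as 11 duplicate 1.6-fold dilutions, 10 to 0.15 μg/mL, for 48 h. MTT added for 1 h in the dark at room temperature, formazan dissolved in acidified isopropanol, absorbance read. Triplicate runs; IC50 by sigmoidal variable-slope regression.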
# Leishmania mexicana [9] = experiment: Antileishmanial activity against Leishmania mexicana amastigotes expressing red-shifted firefly luciferase from integrated ribosomal (28S) RNA locus infected in female BALB/c mouse assessed as retardation of lesion progression by measuring reduction in footpad lesion at 40 mg/kg/day, po …; format: functional, organism-based; conditions: time 20-29 day
# Leishmania mexicana [10] = experiment: Antileishmanial activity against Leishmania mexicana amastigotes expressing red-shifted firefly luciferase from integrated ribosomal (28S) RNA locus infected in female BALB/c mouse assessed as retardation of lesion progression by measuring reduction in luminescence signal over infected footpad at …; format: functional, organism-based; conditions: dose 40.0 mg/kg/day, route po, time 20-29 day
Compound,survival at 0.1 µM (Leishmania mexicana [1]) [%],"viability at 96 h, 0.1 µM [2] [%]",EC50 (Leishmania mexicana [3]) [µM],EC50 at 96 h [4] [µM],selectivity ratio [5],percent inhibition of parasite growth at 0.1 µM (Leishmania mexicana [6]) [%],half-life at 1 µM [7] [h],half-life at 1 µM [8] [h],IC50 (HepG2) [µM],Activity (Leishmania mexicana [9]),Activity (Leishmania mexicana [10])
CC1=C(C)/C(=C/NC2CCCCCC2)N=C1c1ccc(CC(C)C)[nH]1.Cl,2.3,74.5,0.0443,1.24,28,> 96,> 1,> 1,,,
COC1=CC(c2ccc(Cc3ccc(OC)cc3)[nH]2)=N/C1=C\Nc1ccc(Cl)cc1,93.5,101,,,,~7,,,,,
CCC1=CC(c2ccc[nH]2)=N/C1=C\NC1CCCCCC1,42.1,88.7,,,,~60,,,,,
COC1=CC(c2ccc[nH]2)=N/C1=C\Nc1ccc(F)c(OC)c1.Cl,98.3,58.7,,,,~2,> 1,,,,
CC1=C(C)/C(=C/NC2CCCCCCC2)N=C1c1ccc[nH]1,33.5,43.5,,,,< 80,,,,,
CC1=CC(c2ccc[nH]2)=N/C1=C\NC1CCCCCC1,26.3,88.4,,,,~75,,,,,
CCC1=C(CC)/C(=C/N[C@H]2CC[C@H](C)CC2)N=C1c1ccc[nH]1.Cl,17.1,87.8,0.0733,1.42,19,,0.388,,15.9,Active,Active

# — ChEMBL document CHEMBL5506039, “Discovery and Optimization of Tambjamines as a Novel Class of Antileishmanial Agents” (J Med Chem, 2024)
